From ChEMBL document CHEMBL4680268, “Pharmacomodulations of the benzoyl-thiosemicarbazide scaffold reveal antimicrobial agents targeting d-alanyl-d-alanine ligase in bacterio” (Eur J Med Chem, 2020)
Converted amounts (≈) assume the structure as drawn. The source made the active and inactive calls. The rule behind the calls is not given here.

Assays:
[1] = Inhibition of recombinant Enterococcus faecalis C-terminal His6-tagged DdlB expressed in Escherichia coli LMG194 using D-Ala as substrate preincubated with enzyme for 30 mins followed by substrate addition and measured after 20 mins by malachite green based colorimetric analysis
Method in brief: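 DdlB (20 mg/L) malachite green phosphate assay: enzyme, inhibitor and 500 µM ATP preincubated 30 min at 30 °C in Tris-HCl pH 7.4 buffer with MgCl₂, KCl and 10% DMSO, then 1 mM D-Ala for 20 min; A650 read. IC₅₀ from 11 concentrations, also run with 0.01% Triton X-100; mean ± SD of triplicates, n ≥ 2; EC₅₀ given where maximal inhibition stayed below 50%.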

Staphylococcus aureus [2] = assay: Antibacterial activity against Staphylococcus aureus ATCC 25923 assessed as reduction in bacterial growth incubated for 18 to 24 hrs by broth microdilution method; type: functional; conditions: time 18-24 hrs
Enterococcus faecalis [3] = assay: Antibacterial activity against Enterococcus faecalis ATCC 29212 assessed as reduction in bacterial growth incubated for 18 to 24 hrs by broth microdilution method; type: functional; conditions: time 18-24 hrs
Enterococcus faecalis [4] = assay: Inhibition of recombinant Enterococcus faecalis C-terminal His6-tagged DdlB expressed in Escherichia coli LMG194 assessed as residual activity using D-Ala as substrate at 100 uM preincubated with enzyme for 30 mins followed by substrate addition and measured after 20 mins by malachite green based colorimetric analysis relative to control; conditions: time 50.0 min
Method in brief: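 Purified E. faecalis His-tagged DdlB (20 mg/L) preincubated 30 min at 30 °C with 100 µM compound and 500 µM ATP in 20 mM Tris-HCl pH 7.4, 10 mM MgCl₂, 10 mM KCl, 10% DMSO; 1 mM D-Ala added, 20 min at 30 °C. Phosphate detected with malachite green reagent, A650 after 25 min dark; residual activity versus no-inhibitor control, triplicate.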

Enterococcus faecalis [5] = assay: Antibacterial activity against vancomycin resistant Enterococcus faecalis BM4390 harboring VanB mutant with inactive Ddl and constitutive expression of D-Ala-D-Lac assessed as reduction in bacterial growth incubated for 18 to 24 hrs by broth microdilution method; type: functional; conditions: time 18-24 hrs
Method in brief: (§1)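 Broth microdilution in cation-adjusted Mueller-Hinton broth per CLSI; inoculum 10⁶ bacteria/mL. Two-fold serial dilutions, compound in broth with 5% DMSO mixed 1:1 with bacterial suspension, giving 2.5% DMSO final. Top concentration 0.1, 0.4 or 0.8 mM depending on solubility. Incubated 18–24 h at 37 °C. MIC = lowest concentration preventing visible growth.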

Enterococcus faecalis [6] = assay: Antibacterial activity against vancomycin resistant Enterococcus faecalis JH2-2::C1 harboring constitutive expression of Ddl and vanB ligase assessed as reduction in bacterial growth incubated for 18 to 24 hrs by broth microdilution method; type: functional; conditions: time 18-24 hrs; method in brief: as §1
Enterococcus faecalis [7] = assay: Antibacterial activity against vancomycin resistant Enterococcus faecalis BM4575 harboring VanE genotype, constitutive expression of Ddl and VanE D-Ala-D-Ser ligase assessed as reduction in bacterial growth incubated for 18 to 24 hrs by broth microdilution method; type: functional; conditions: time 18-24 hrs; method in brief: as §1
Staphylococcus aureus [8] = assay: Antibacterial activity against methicillin resistant and vancomycin intermediate resistant Staphylococcus aureus MU50 assessed as reduction in bacterial growth incubated for 18 to 24 hrs by broth microdilution method; type: functional; conditions: time 18-24 hrs; method in brief: as §1
Staphylococcus aureus [9] = assay: Antibacterial activity against methicillin and linezolid resistant Staphylococcus aureus NRS119 assessed as reduction in bacterial growth incubated for 18 to 24 hrs by broth microdilution method; type: functional; conditions: time 18-24 hrs; method in brief: as §1
Staphylococcus aureus [10] = assay: Antibacterial activity against community-acquired methicillin and erythromycin resistant Staphylococcus aureus SA325 assessed as reduction in bacterial growth incubated for 18 to 24 hrs by broth microdilution method; type: functional; conditions: time 18-24 hrs; method in brief: as §1
Staphylococcus aureus [11] = assay: Antibacterial activity against hospital-acquired methicillin/ciprofloxacin and moxifloxacin resistant Staphylococcus aureus SA481 assessed as reduction in bacterial growth incubated for 18 to 24 hrs by broth microdilution method; type: functional; conditions: time 18-24 hrs; method in brief: as §1
Staphylococcus aureus [12] = assay: Antibacterial activity against hospital-acquired vancomycin resistant Staphylococcus aureus VRS-1 assessed as reduction in bacterial growth incubated for 18 to 24 hrs by broth microdilution method; type: functional; conditions: time 18-24 hrs; method in brief: as §1
Klebsiella pneumoniae = assay: Antibacterial activity against Klebsiella pneumoniae ATCC700603 assessed as reduction in bacterial growth incubated for 18 to 24 hrs by broth microdilution method; type: functional, organism-based; conditions: 700603, time 18-24 hrs
Method in brief: (§2)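 Microdilution in cation-adjusted Mueller-Hinton broth per CLSI; two-fold compound series in CAMHB with 5% DMSO mixed 1:1 with bacterial suspension, giving 10⁶ bacteria/mL inoculum and 2.5% DMSO final. Top concentrations 0.1, 0.4 or 0.8 mM depending on solubility. Incubated 18–24 h at 37 °C; MIC read as lowest concentration preventing visible growth.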

Escherichia coli = assay: Antibacterial activity against Escherichia coli ATCC 25922 assessed as reduction in bacterial growth incubated for 18 to 24 hrs by broth microdilution method; type: functional, organism-based; conditions: time 18-24 hrs; method in brief: as §2
Pseudomonas aeruginosa = assay: Antibacterial activity against Pseudomonas aeruginosa PAO1 assessed as reduction in bacterial growth incubated for 18 to 24 hrs by broth microdilution method; type: functional, organism-based; conditions: time 18-24 hrs; method in brief: as §2

| SMILES | IC50 [1] | MIC (Staphylococcus aureus [2]) | MIC (Enterococcus faecalis [3]) | Activity (Enterococcus faecalis [4]) | MIC (Enterococcus faecalis [5]) | MIC (Enterococcus faecalis [6]) | MIC (Enterococcus faecalis [7]) | MIC (Staphylococcus aureus [8]) | MIC (Staphylococcus aureus [9]) | MIC (Staphylococcus aureus [10]) | MIC (Staphylococcus aureus [11]) | MIC (Staphylococcus aureus [12]) | Activity (Klebsiella pneumoniae) | Activity (Escherichia coli) | Activity (Pseudomonas aeruginosa) |
| --- | --- | --- | --- | --- | --- | --- | --- | --- | --- | --- | --- | --- | --- | --- | --- |
| Oc1ccccc1-c1n[nH]c(=S)n1-c1ccc(F)cc1 | 60000 nM | > 800 µM | > 800 µM |  |  |  |  |  |  |  |  |  |  |  |  |
| Nc1ccccc1C(=O)NNC(=S)Nc1ccccc1 |  | > 400 µM | > 400 µM | > 100% |  |  |  |  |  |  |  |  |  |  |  |
| O=C(NNC(=S)Nc1ccc(F)cc1)c1ccccc1O | 890 nM | > 100 µM | 200 µM (≈ 61.1 µg/mL) |  | > 100 µM | > 100 µM | > 100 µM | > 100 µM | > 100 µM | > 100 µM | > 100 µM | > 100 µM | inactive | inactive | inactive |
| Sc1nnc(-c2ccccc2)n1-c1ccccc1 |  | > 400 µM | > 400 µM | > 100% |  |  |  |  |  |  |  |  |  |  |  |
| CC(=O)NC[C@H]1CN(c2ccc(N3CCOCC3)c(F)c2)C(=O)O1 [LINEZOLID] |  |  |  |  |  |  |  | 3 µM (≈ 1.01 µg/mL) | 190 µM (≈ 64.1 µg/mL) |  |  |  |  |  |  |
| O=C(NNC(=S)Nc1ccc(F)c(F)c1)c1ccccc1O | 920 nM | 400 µM (≈ 129 µg/mL) | 400 µM (≈ 129 µg/mL) | > 50% |  |  |  |  |  |  |  |  | inactive | inactive | inactive |
| COc1ccccc1-c1n[nH]c(=S)n1-c1ccc(Cl)c(Cl)c1 |  | > 400 µM | > 400 µM | > 100% |  |  |  |  |  |  |  |  |  |  |  |
| Oc1ccccc1NC(=S)Nc1ccc(Cl)c(Cl)c1 |  | 25 µM (≈ 7.83 µg/mL) | 50 µM (≈ 15.7 µg/mL) | > 100% | 50 µM (≈ 15.7 µg/mL) | 50 µM (≈ 15.7 µg/mL) | 100 µM (≈ 31.3 µg/mL) | 50 µM (≈ 15.7 µg/mL) | 50 µM (≈ 15.7 µg/mL) | 50 µM (≈ 15.7 µg/mL) | 50 µM (≈ 15.7 µg/mL) | 100 µM (≈ 31.3 µg/mL) | inactive | inactive | inactive |
| COc1ccccc1C(=O)NNC(=S)Nc1ccc(Cl)c(Cl)c1 |  | > 100 µM | > 100 µM | > 100% |  |  |  |  |  |  |  |  |  |  |  |
| S=c1[nH]nc(-c2ccccc2)n1-c1ccc(Cl)c(Cl)c1 |  | > 100 µM | > 100 µM | > 100% |  |  |  |  |  |  |  |  |  |  |  |
| O=C(NNC(=S)Nc1ccc(F)c(F)c1F)c1ccccc1O | 640 nM | 200 µM (≈ 68.3 µg/mL) | 200 µM (≈ 68.3 µg/mL) |  | > 400 µM | > 400 µM | 400 µM (≈ 137 µg/mL) | 400 µM (≈ 137 µg/mL) | 400 µM (≈ 137 µg/mL) | 400 µM (≈ 137 µg/mL) | 400 µM (≈ 137 µg/mL) | 400 µM (≈ 137 µg/mL) | inactive | inactive | inactive |
| Oc1ccccc1-c1nnc(Nc2ccc(Cl)c(Cl)c2)s1 |  | > 100 µM | > 100 µM | > 100% |  |  |  |  |  |  |  |  |  |  |  |
| Oc1ccccc1/N=C(/S)Nc1ccccc1 |  | > 800 µM | > 800 µM | > 100% |  |  |  |  |  |  |  |  |  |  |  |
| CN[C@H](CC(C)C)C(=O)N[C@H]1C(=O)N[C@@H](CC(N)=O)C(=O)N[C@H]2C(=O)N[C@H]3C(=O)N[C@H](C(=O)N[C@H](C(=O)O)c4cc(O)cc(O)c4-c4cc3ccc4O)[C@H](O)c3ccc(c(Cl)c3)Oc3cc2cc(c3O[C@@H]2O[C@H](CO)[C@@H](O)[C@H](O)[C@H]2O[C@H]2C[C@](C)(N)[C@H](O)[C@H](C)O2)Oc2ccc(cc2Cl)[C@H]1O [VANCOMYCIN] |  |  |  |  | 700 µM (≈ 1010 µg/mL) | 350 µM (≈ 507 µg/mL) |  | 5 µM (≈ 7.25 µg/mL) | 0.7 µM (≈ 1.01 µg/mL) |  |  | > 175 µM |  |  |  |
| O=C(NNC(=S)Nc1ccccc1)c1ccccc1O | 740 nM | 800 µM (≈ 230 µg/mL) | > 800 µM |  | > 800 µM | > 800 µM | > 800 µM | 800 µM (≈ 230 µg/mL) | > 800 µM | 800 µM (≈ 230 µg/mL) | 800 µM (≈ 230 µg/mL) | 800 µM (≈ 230 µg/mL) | inactive | inactive | inactive |
